In brackets after ≈: the same amount, converted by molar mass. Activity calls are given as the source filed them. The calls are words filed in the database; no cut-off is given here.
What was measured:
[1] = Toxicity in Artemia salina; format: organism-based; settings: in vivo
THP-1 = experiment: Antiproliferative activity against human THP1 cells after 48 hrs by MTT assay; format: functional; settings: THP-1, 48 h, read-out: ED50 (the source's name)
Outline: (§1)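 Human leukemia cell lines were tested for antiproliferative activity by MTT assay and by radioactive thymidine incorporation. Results are given as ED₅₀ in μg/mL.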

[2] = Antiproliferative activity against human SUP-B15 cells after 48 hrs by MTT assay; format: functional; settings: SUP-B15, 48 h, read-out: ED50 (the source's name); outline: as §1
[3] = Antiproliferative activity against human NAMALWA cells after 48 hrs by MTT assay; format: functional; settings: NAMALVA, read-out: ED50 (the source's name); outline: as §1
L-428 = experiment: Antiproliferative activity against human L428 cells after 48 hrs by MTT assay; format: functional; outline: as §1
U-937 = experiment: Antiproliferative activity against human U937 cells after 48 hrs by MTT assay; format: functional; settings: U-937, 48 h, read-out: ED50 (the source's name); outline: as §1
MOLT-3 = experiment: Antiproliferative activity against human MOLT3 cells after 48 hrs by MTT assay; format: functional; settings: MOLT-3, 48 h, read-out: ED50 (the source's name); outline: as §1

SMILES | LC50 [1] [µg/mL] | EC50 (THP-1) [µg/mL] | EC50 [2] [µg/mL] | EC50 [3] [µg/mL] | EC50 (L-428; L-428, 48 h, read-out: ED50 (the source's name)) [µg/mL] | EC50 (U-937) [µg/mL] | EC50 (MOLT-3) [µg/mL] | Activity (L-428)
C/C=C/C=C/C(=O)N1CC[C@@]23c4ccccc4N[C@@H]4N(C)c5cccc6c5[C@@]42CCN([C@@H]13)[C@@H]6[C@H]1OC1(C)C [COMMUNESIN B] | 0.3 (≈ 0.59 µM) | 11.4 (≈ 22.4 µM) | 7.2 (≈ 14.2 µM) | 9.9 (≈ 19.5 µM) | > 20 | 10.4 (≈ 20.4 µM) | 8.1 (≈ 15.9 µM) | 
C/C=C/C=C/C(=O)N1CC[C@@]23c4ccccc4N[C@@H]4Nc5cccc6c5[C@@]42CCN([C@@H]13)[C@@H]6[C@H]1OC1(C)C [COMMUNESIN C] | 1.96 (≈ 3.96 µM) | 13.1 (≈ 26.5 µM) | 10.8 (≈ 21.8 µM) | 8.2 (≈ 16.6 µM) |  | 11.3 (≈ 22.8 µM) | 8.6 (≈ 17.4 µM) | inactive
C/C=C/C=C/C(=O)N1CC[C@@]23c4ccccc4N[C@@H]4N(C=O)c5cccc6c5[C@@]42CCN([C@@H]13)[C@@H]6[C@H]1OC1(C)C [COMMUNESIN D] | 0.57 (≈ 1.09 µM) | 16.2 (≈ 31 µM) | 9 (≈ 17.2 µM) | 14.6 (≈ 27.9 µM) |  | 13.1 (≈ 25.1 µM) | 9.9 (≈ 18.9 µM) | inactive
